According to article PMC2614345 (Toxicology and applied pharmacology, 2008):
Where two headings read alike, the source gives them in different places.

Legend:
[1] = Biliary excretion of DAPM metabolites; format: in vivo, Sprague Dawley rats; settings: for biliary excretion, male compared to female rats: AUC analysis, 25 and 50 mg/kg DAPM; for AUC for DAPM metabolite elimination in the bile, Females: female rats; for AUC for DAPM metabolite elimination in the bile, Females / AUC for DAPM metabolite elimination in the bile, Males: bile collected 6 h, mean ± SEM, n=4–6; for AUC for DAPM metabolite elimination in the bile, Males: male rats
Method in brief: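 Sprague Dawley rats of both sexes (12–15 wk) under pentobarbital, with biliary, duodenal and peritoneal cannulas and duodenal taurocholate infusion; 1 h basal bile. Gavage of [14C]-test compound, 25 or 50 mg/kg in 35% ethanol, 2 mL/kg. Bile taken for 6 h in 15-min fractions, deproteinized, then C18 HPLC with UV 254 nm and radioisotope detection. Per-rat nmol-versus-time AUC; group mean ± SEM, n=4–6; two-way ANOVA.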

[2] = 25 mg/kg DAPM, ref Dugas et al., 2001, cited from earlier work
rats = settings: ref Dugas et al., 2001, cited from earlier work

Row | SMILES | biliary excretion, male compared to female rats [1] | AUC for DAPM metabolite elimination in the bile, Females ([1]; DAPM 25 mg/kg by gavage) [nmol·h] | AUC for DAPM metabolite elimination in the bile, Females ([1]; DAPM 50 mg/kg by gavage) [nmol·h] | AUC for DAPM metabolite elimination in the bile, Males ([1]; DAPM 25 mg/kg by gavage) [nmol·h] | AUC for DAPM metabolite elimination in the bile, Males ([1]; DAPM 50 mg/kg by gavage) [nmol·h] | maximum rate of biliary excretion of metabolite ([2]; female rats, maximum at 45 min) | maximum rate of biliary excretion of metabolite ([2]; male rats, maximum at 15 min) | threshold dose for observing injury (rats; female rats) [mg/kg] | threshold dose for observing injury (rats; male rats) [mg/kg]
1 | Nc1ccc(Cc2ccc(N)cc2)cc1 [DAPM, 4,4’-Methylenedianiline] | biliary excretion in males was likewise greater than that in female rats | 29 ± 14 | 67 ± 31 | 155 ± 22 | 176 ± 74 | ~ 9 µg/min*kg | ~ 18 µg/min*kg | 25 | 50
2 | CC(=O)Nc1ccc(Cc2ccc(N)cc2)cc1 [Metabolite M5, N-acetyl-DAPM] | greater in male compared to female rats | 39 ± 13 | 132 ± 70 | 175 ± 11 | 259 ± 86 |  |  |  | 
